Article PMC7473156 (European Journal of Medicinal Chemistry, 2020)
Entries after “also recorded” stand apart in the source; their conditions may differ.

Key:
VCR-R CEM cells [1] = experiment: Mitochondrial membrane potential; assay type: cell-based, human; conditions: 24 h
How it was run: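 VCR-R CEM cells were seeded at 0.125 × 10^6 per well 4 h before 24 h exposure to 5 μM compound or DMSO. JC-1 (1 μg/mL) was applied for 1 h before harvest, with elacridar (5 μM) present […]. Cells were washed, resuspended in PBS and read by flow cytometry as the red/green fluorescence shift.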

[2] = tested on: peripheral blood mononuclear cells (PBMCs); experiment: PBMC cell death; assay type: cell-based, human; conditions: 5 and 10 μM, 48 h, compared with RMS3 and RMS5
How it was run: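 PBMCs were isolated from anticoagulated healthy-donor blood on a Ficoll density gradient and kept in RPMI 1640 with 20% FCS and penicillin/streptomycin. Treatment started 4 h after seeding and lasted 48 h. Cells were stained with propidium iodide (5 μg/mL in PBS) and read by flow cytometry, with debris excluded and PI-positive cells counted.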

HepG2 cells [3] = experiment: Cell death of HepG2 cells stably transfected with CYP3A4-EGFP or empty vector; assay type: cell-based, human; conditions: 15 μM, 24 h; for cell death of HepG2 cells: influence of cellular CYP3A4 overexpression: CYP3A4-EGFP versus vector
How it was run: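 HepG2 cells were lipofected with pcDNA3-CYP3A4-EGFP or pcDNA3-EGFP and kept in G418 (0.5 mg/mL) for four weeks; plasmid presence was confirmed by PCR. Cells were seeded at 0.1 × 10^6 per well, adhered overnight, then exposed to 15 μM for 24 h. Propidium iodide (5 μg/mL in PBS) staining was read by flow cytometry without FSC/SSC gating. Specific cell death was calculated against control. Mean ± SEM, three independent experiments.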

VCR-R CEM cells [4] = experiment: Western blot analysis of VCR-R CEM cell lysates; assay type: cell-based, human; conditions: 5 μM, 24 h
How it was run: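 VCR-R CEM cells were seeded at 2 × 10^6 per well 4 h before treatment with DMSO or 5 μM compound for 24 h. Lysates were made in RIPA, separated by SDS-PAGE and transferred to PVDF. Blots were probed for p-Akt (Ser473), total Akt, PARP, Bcl-xL and Mcl-1 (1:1000) and detected by chemiluminescence, with stain-free total protein as loading control.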

[5] = tested on: human umbilical vein endothelial cells (HUVECs); experiment: HUVEC viability; assay type: cell-based; conditions: 10 μM, 24 h, compared with tetrandrine
How it was run: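 HUVECs were cultured in ECGM with 10% FCS and antibiotics/antimycotic, for at most six passages. They were seeded at […], adhered overnight, then exposed to 1, 5 or 10 μM for 24 h. Viability was read by CellTiter-Blue, with fluorescence normalised to vehicle. Mean ± SEM, three independent experiments.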

HepaRG™ cells = experiment: Toxicity to differentiated HepaRG cells without transfection; assay type: cell-based, human; conditions: 24 h, compared with tetrandrine; for toxicity to HepaRG cells (cell viability): 20 μM; for cell viability of HepaRG cells: 10 μM
How it was run: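 HepaRG cells were differentiated in Williams' E with GlutaMAX and Maintenance/Metabolism supplement, then exposed to compound for 24 h. Viability was read by CellTiter-Blue and normalised to vehicle control. Mean ± SEM, three independent experiments.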

P-gp = P-gp (Homo sapiens, UniProt P08183); experiment: Calcein-AM retention assay in P-gp overexpressing VCR-R CEM cells; assay type: cell-based; conditions: 0.1 and 1 μM
How it was run: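 VCR-R CEM cells were loaded with calcein-AM (200 nM) plus test compound (0.1 or 1 μM) for 30 min at 37 °C. After a wash, they were kept without calcein-AM for a further 60 min at 37 °C, then analysed by flow cytometry. Geometric mean fluorescence intensity was normalised to the calcein-AM-only control.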

VCR-R CEM cells [6] = experiment: Apoptosis assay in combination with vincristine; assay type: cell-based, human; conditions: 1 μM compound with varying doses of VCR, 48 h
VCR-R CEM cells [7] = experiment: Cell proliferation assay; assay type: cell-based, human; conditions: 48 h, relative proliferation at 10 μM and IC50
How it was run: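 VCR-R CEM cells (RPMI 1640, 10% FCS) were seeded at 0.02 × 10^6 per well and rested 4 h. Metabolic activity read at that point served as the zero value. Compound exposure was 48 h, with CellTiter-Blue added 2 h before the end and fluorescence read at 590 nm. IC50 was obtained by nonlinear regression; relative proliferation was also taken at 10 μM.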

HepG2 cells [8] = experiment: Western blot analysis of HepG2 cells; assay type: cell-based, human; conditions: 5 μM, 48 h
How it was run: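 HepG2 cells were seeded at 0.5 × 10^6 per well, adhered overnight, then treated with DMSO or 5 μM compound for 24 or 48 h. Cells were lysed in RIPA, run on SDS-PAGE and transferred to PVDF. Blots were probed with p-Akt (Ser473), total Akt, PARP, Bcl-xL and Mcl-1 antibodies (1:1000) and detected by chemiluminescence, with stain-free total protein as loading control.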

[9] = tested on: CYP3A4 overexpressing HepaRG™ cells; assay type: cell-based, human; conditions: 10 μM, 24 h
How it was run: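 HepaRG cells were differentiated in Maintenance/Metabolism medium, then lipofected with pcDNA3-CYP3A4-EGFP or pcDNA3-EGFP 16 h before treatment. Exposure was 10 μM for 24 h. Cell death was read by propidium iodide staining (5 μg/mL in PBS) and flow cytometry, with no FSC/SSC gating. Specific cell death was calculated against control. Mean ± SEM, three independent experiments.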

Chain of P-gp (P08183 whole entry): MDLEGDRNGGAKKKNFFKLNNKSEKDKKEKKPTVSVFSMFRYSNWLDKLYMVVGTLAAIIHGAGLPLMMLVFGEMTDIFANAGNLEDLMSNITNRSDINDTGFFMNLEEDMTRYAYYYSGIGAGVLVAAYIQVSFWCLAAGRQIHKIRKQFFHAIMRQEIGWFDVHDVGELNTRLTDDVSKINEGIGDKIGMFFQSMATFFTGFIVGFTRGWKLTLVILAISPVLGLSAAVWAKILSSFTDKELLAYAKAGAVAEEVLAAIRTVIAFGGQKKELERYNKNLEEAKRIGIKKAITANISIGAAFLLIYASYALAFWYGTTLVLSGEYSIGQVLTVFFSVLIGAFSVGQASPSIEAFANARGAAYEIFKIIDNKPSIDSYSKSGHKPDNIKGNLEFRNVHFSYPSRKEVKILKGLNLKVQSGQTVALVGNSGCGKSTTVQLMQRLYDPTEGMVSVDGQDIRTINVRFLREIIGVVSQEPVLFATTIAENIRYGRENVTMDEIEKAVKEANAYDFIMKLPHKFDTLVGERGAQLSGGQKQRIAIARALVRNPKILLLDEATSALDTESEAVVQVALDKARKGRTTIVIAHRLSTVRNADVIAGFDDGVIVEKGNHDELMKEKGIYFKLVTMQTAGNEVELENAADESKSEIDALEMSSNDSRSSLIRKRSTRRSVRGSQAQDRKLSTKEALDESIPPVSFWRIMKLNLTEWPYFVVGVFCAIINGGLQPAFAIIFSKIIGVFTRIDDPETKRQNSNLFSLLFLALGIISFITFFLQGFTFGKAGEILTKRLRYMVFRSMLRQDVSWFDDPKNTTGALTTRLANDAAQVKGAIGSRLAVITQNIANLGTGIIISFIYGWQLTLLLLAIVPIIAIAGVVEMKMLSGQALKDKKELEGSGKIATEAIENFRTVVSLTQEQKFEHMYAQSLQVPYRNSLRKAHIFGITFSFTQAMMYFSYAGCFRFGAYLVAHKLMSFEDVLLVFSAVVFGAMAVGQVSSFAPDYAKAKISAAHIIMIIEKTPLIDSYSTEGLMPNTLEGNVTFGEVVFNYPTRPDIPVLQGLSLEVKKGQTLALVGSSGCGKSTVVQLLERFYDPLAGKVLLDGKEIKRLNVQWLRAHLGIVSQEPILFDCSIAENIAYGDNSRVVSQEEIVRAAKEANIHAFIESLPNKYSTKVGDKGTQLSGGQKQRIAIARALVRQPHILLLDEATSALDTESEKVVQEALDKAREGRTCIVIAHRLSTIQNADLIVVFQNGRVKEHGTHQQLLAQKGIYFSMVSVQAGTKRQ

Row | Compound | mitochondrial membrane potential ΔΨm (JC-1 shift towards green fluorescence) (VCR-R CEM cells [1]) | cytotoxicity against HepG2 cells in comparison to tetrandrine (HepG2 cells [3]) | PARP cleavage (VCR-R CEM cells [4]) | toxicity to HepaRG cells (cell viability) (HepaRG™ cells) | also measured
1 | COc1ccc2cc1Oc1ccc(cc1)C[C@H]1c3cc(c(OC)cc3CCN1C)Oc1c(OC)c(OC)cc3c1[C@H](C2)N(C)CC3 [tetrandrine, reference compound] | no such an effect | – | – | – | percentage of dead PBMCs [2]: highest percentage of dead PBMCs
2 | COc1cc2c3cc1Oc1c(OC)c(OC)cc4c1C(Cc1ccc(OC(F)(F)F)c(c1)Oc1ccc(cc1)CC3N(C)CC2)N(C)CC4 (racemic) [RMS3, (±)-12-Desmethoxy-12-trifluoromethoxytetrandrine and –isotetrandrine] | – | generally increased cytotoxicities; also recorded: strongly increased cytotoxicites | detected | – | viability of HUVECs [5]: slightly stronger effect on the viability of HUVECs than tetrandrine
3 | COc1cc2c3cc1Oc1c(OC)c(OC)cc4c1C(Cc1cc(cs1)Oc1ccc(cc1)CC3N(C)CC2)N(C)CC4 (racemic) [RMS6, (±)-Ring C thiophene analogues of tetrandrine and –isotetrandrine] | no such an effect | – | – | significantly less toxic than tetrandrine | prevention of efflux of calcein-AM (P-gp inhibition) (P-gp): inhibition of P-gp; sensitization of VCR-R CEM cells to vincristine (apoptosis) (VCR-R CEM cells [6]): successfully sensitized VCR-R CEM cells to VCR; inhibition of proliferation of VCR-R CEM cells (VCR-R CEM cells [7]): nearly inactive; also recorded: no direct effect on proliferation
4 | COc1cc2c3cc1Oc1c(OC)c(OC)cc4c1C(Cc1cc(cs1)Oc1ccc(cc1)CC3N(C)CC2)N(C)CC4 (racemic) [RMS5, (±)-Ring C thiophene analogues of tetrandrine and –isotetrandrine] | – | generally increased cytotoxicities; also recorded: strongly increased cytotoxicites | – | – | expression of Bcl-XL and Mcl-1 (HepG2 cells [8]): slightly diminished; p-Akt levels (HepG2 cells [8]): reduced
5 | COc1cc2c3cc1Oc1c(OC)c(OC)cc4c1C(Cc1cccc(c1)Oc1ccc(cc1)CC3N(C)CC2)N(C)CC4 (racemic) [RMS2, (±)-12-Desmethoxytetrandrine and –isotetrandrine] | – | generally increased cytotoxicities | – | significantly more toxic to HepaRG™ cells than tetrandrine | cell viability of HepaRG cells (HepaRG™ cells): strongly decreased cell viability; cell death of CYP3A4 overexpressing HepaRG cells versus empty vector [9]: strongest effect on cell viability
6 | COc1cc2c3cc1Oc1c(OC)c(OC)cc4c1C(Cc1ccc(Cl)c(c1)Oc1ccc(cc1)CC3N(C)CC2)N(C)CC4 (racemic) [RMS8, (±)-12-Desmethoxy-12-chlorotetrandrine and –isotetrandrine] | – | generally increased cytotoxicities | detected | significantly more toxic to HepaRG™ cells than tetrandrine | cell viability of HepaRG cells (HepaRG™ cells): slightly; sensitization of VCR-R CEM cells to vincristine (apoptosis) (VCR-R CEM cells [6]): most potent analogue as it significantly increased apoptosis at 0.01 μM VCR
7 | COc1cc2c(cc1OC)[C@@H](Cc1ccc(Oc3cc(C[C@@H]4c5cc(OC)c(OC)cc5CCN4C)ccc3O)cc1)N(C)CC2 [dauricine, reference compound] | – | – | – | – | cell death of HepG2 cells: influence of cellular CYP3A4 overexpression (HepG2 cells [3]): not significantly increased
8 | COc1cc2c3cc1Oc1c(OC)c(OC)cc4c1C(Cc1ccc(Cl)c(c1)Oc1ccc(cc1)CC3N(C)CC2)N(C)CC4 (racemic) [RMS7, (±)-12-Desmethoxy-12-chlorotetrandrine and –isotetrandrine] | no such an effect | generally increased cytotoxicities | – | – | –
9 | COc1cc2c3cc1Oc1c(OC)c(OC)cc4c1C(Cc1cccc(c1)Oc1ccc(cc1)CC3N(C)CC2)N(C)CC4 (racemic) [RMS1, (±)-12-Desmethoxytetrandrine and –isotetrandrine] | no such an effect | generally increased cytotoxicities | detected | – | –
10 | COc1cc2c3cc1Oc1c(OC)c(OC)cc4c1C(Cc1ccc(OC(F)(F)F)c(c1)Oc1ccc(cc1)CC3N(C)CC2)N(C)CC4 (racemic) [RMS4, (±)-12-Desmethoxy-12-trifluoromethoxytetrandrine and –isotetrandrine] | – | generally increased cytotoxicities | detected | significantly more toxic to HepaRG™ cells than tetrandrine | cell viability of HepaRG cells (HepaRG™ cells): slightly; p-Akt levels (HepG2 cells [8]): reduced
11 | COc1cc2c3cc1Oc1c(OC)c(OC)cc4c1[C@@H](Cc1ccc(O)c(c1)Oc1ccc(cc1)C[C@@H]3N(C)CC2)N(C)CC4 [berbamine, reference compound] | – | – | – | – | cell death of HepG2 cells: influence of cellular CYP3A4 overexpression (HepG2 cells [3]): not significantly increased
12 | COc1cc2c3cc1Oc1c(OC)c(OC)cc4c1C(CCCCOc1ccc(cc1)CC3N(C)CC2)N(C)CC4 (racemic) [RMS9, (±)-Ring C propylidene analogues of tetrandrine and –isotetrandrine] | no such an effect | – | – | significantly less toxic than tetrandrine | prevention of efflux of calcein-AM (P-gp inhibition) (P-gp): strongly reduces it; sensitization of VCR-R CEM cells to vincristine (apoptosis) (VCR-R CEM cells [6]): all but RMS9 and RMS10 were able to sensitize; inhibition of proliferation of VCR-R CEM cells (VCR-R CEM cells [7]): nearly inactive
